Reference: ChEMBL document CHEMBL1139283, “Synthesis and biological activity of 1,4-dihydrobenzothiopyrano[4,3-c]pyrazole derivatives, novel pro-apoptotic mitochondrial targeted agents” (Bioorg Med Chem, 2009)
Active and inactive are the calls of the source. The rule behind the calls is not given here.

What was measured:
[1] = test system: HeLa; experiment: Cytotoxicity against human HeLa cells after 72 hrs by trypan blue assay; type: functional, cell-based
Outline: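 HeLa cells kept in Ham's F-12 with 10% heat-inactivated FCS plus antibiotics, 37 °C, 5% CO2. 4×10^4 cells/well seeded, 24 h, medium renewed, then a range of concentrations added for 72 h. Viability by trypan blue; IC50 is the concentration giving 50% fewer cells than control.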

[2] = test system: HL-60; experiment: Cytotoxicity against human HL60 cells after 72 hrs by trypan blue assay; type: functional, cell-based; details: HL-60, 72 h
Outline: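 HL-60 cells kept in RPMI 1640 with 15% heat-inactivated FCS plus antibiotics, 37 °C, 5% CO2. 4×10^4 cells/well seeded, 24 h, then a range of concentrations added to complete medium for 72 h. Cell number counted by trypan blue; IC50 is the concentration giving 50% fewer cells than control cultures.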

[3] = test system: Salmonidae; experiment: Binding affinity to Salmon testes DNA assessed as drug-DNA complex formation by linear flow dichroism method
Outline: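 Salmon testes DNA at 1.6×10^-3 M in ETN buffer (10 mM Tris, 10 mM NaCl, 1 mM EDTA, pH 7). DNA concentration set from extinction coefficient 6600 M(p)-1 cm-1 at 260 nm. Linear dichroism spectra recorded at 25 °C at [drug]/[DNA] = 0.00 and 0.08.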

[4] = species: Rattus norvegicus; experiment: Induction of cytochrome c release in rat liver mitochondria at 50 uM by Western blotting in presence of Ca2+; type: functional
Outline: (§1)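 Rat liver mitochondria (1 mg protein/mL) incubated 15 min at 20 °C in standard medium with 30 μM Ca2+ unless omitted. Agent 50 μM, CsA 1 μM. Supernatant after 13,000 g, 10 min, 4 °C, concentrated and run on SDS-PAGE (15% for cyt c, 10% for AIF). Western blot with anti-cyt c and anti-AIF antibodies.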

[5] = test system: HeLa; experiment: Induction of DNA fragmentation in human HeLa cells at 100 uM after 24 hrs; type: functional, cell-based
Outline: (§2)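 HeLa cells (5×10^5) grown 24 h at 37 °C, optionally pretreated 30 min at 37 °C with 5 μM CsA. Medium renewed, agent added at 100 μM for 24 h. Extracted DNA in TE buffer run on 0.8% agarose gel in TBE, pH 8.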

[6] = species: Rattus norvegicus; experiment: Increase in hydrogen peroxide production in rat liver mitochondria assessed per mg of protein at 50 uM; type: functional
Outline: (§3)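 Rat liver mitochondria, 1 mg protein/mL, 20 °C, standard succinate/rotenone medium pH 7.4 with 30 μM Ca2+ unless omitted. Agent 50 μM. H2O2 measured fluorometrically by the scopoletin method, expressed per mg protein; mean ± SD of four independent experiments.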

[7] = test system: HeLa; experiment: Induction of mitochondrial membrane depolarization in human HeLa cells at 50 uM after 24 hrs by FL2 staining; type: functional
Outline: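 Near-confluent HeLa cells given 50 μM agent in DMSO for 24 h at 37 °C; JC-1 added at […] final for the last 10 min. Positive control 20 μM H2O2 for 24 h. After cold PBS wash, flow cytometry with 488 nm excitation; monomers at 530 nm, aggregates (FL2) at 585/650 nm. At least 10,000 events; one of four experiments.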

[8] = species: Rattus norvegicus; experiment: Effect on mitochondrial swelling in rat liver mitochondria assessed as complete collapse of electrical membrane potential at 50 uM in presence of N-ethylmaleimide; type: functional
[9] = test system: HeLa; experiment: Induction of apoptosis in human HeLa cells assessed as non apoptotic cell count at 50 uM using Annexin-V-FITC PI stain by flow cytometry; type: functional
Outline: (§4)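 Near-confluent HeLa cells exposed to 50 μM agent for 0, 24 or 48 h at 37 °C. About 5×10^5 cells in binding buffer (10 mM Hepes pH 7.5, 140 mM NaCl, 2.5 mM CaCl2) stained with 1 μg/ml Annexin V-FITC and 1 μg/ml PI, 10 min at room temperature in the dark. Flow cytometry; mean of three independent experiments.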

[10] = test system: HeLa; experiment: Induction of apoptosis in human HeLa cells assessed as non apoptotic cell count at 50 uM treated for 48 hrs before Annexin-V-FITC PI staining by flow cytometry; type: functional; outline: as §4
[11] = test system: HeLa; experiment: Induction of apoptosis in human HeLa cells assessed as dead cell count at 50 uM treated for 48 hrs before Annexin-V-FITC PI staining by flow cytometry; type: functional
[12] = species: Rattus norvegicus; experiment: Induction of cytochrome c release in rat liver mitochondria at 50 uM by Western blotting in presence of cyclosporin A; type: functional; outline: as §1
[13] = species: Rattus norvegicus; experiment: Induction of apoptosis inducing factor release in rat liver mitochondria at 50 uM by Western blotting in presence of cyclosporin A; type: functional; outline: as §1
[14] = test system: HeLa; experiment: Cytotoxicity against human HeLa cells assessed as viable cells at 6 uM after 72 hrs by trypan blue assay in presence of cyclosporin A; type: functional; details: read-out: Activity
Outline: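 HeLa cells seeded, after 24 h pretreated 30 min with 2 μM CsA. Medium renewed, 6 μM agent added, 72 h. Viable cells counted by trypan blue and expressed as percent of control culture cell number.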

[15] = species: Rattus norvegicus; experiment: Effect on mitochondrial swelling in rat liver mitochondria assessed as complete collapse of electrical membrane potential at 50 uM in presence of cyclosporin A; type: functional
[16] = species: Rattus norvegicus; experiment: Effect on mitochondrial swelling in rat liver mitochondria assessed as complete collapse of electrical membrane potential at 50 uM in presence of ADP; type: functional
[17] = test system: HeLa; experiment: Induction of apoptosis in human HeLa cells assessed as late stage apoptotic cell count at 50 uM using Annexin-V-FITC PI stain by flow cytometry; type: functional; outline: as §4
[18] = test system: HeLa; experiment: Induction of apoptosis in human HeLa cells assessed as late stage apoptotic cell count at 50 uM treated for 48 hrs before Annexin-V-FITC PI staining by flow cytometry; type: functional; outline: as §4
[19] = test system: HeLa; experiment: Induction of apoptosis in human HeLa cells assessed as non apoptotic cell count at 50 uM treated for 24 hrs before Annexin-V-FITC PI staining by flow cytometry; type: functional; outline: as §4
[20] = test system: HeLa; experiment: Induction of apoptosis in human HeLa cells assessed as late stage apoptotic cell count at 50 uM treated for 24 hrs before Annexin-V-FITC PI staining by flow cytometry; type: functional; outline: as §4
[21] = species: Rattus norvegicus; experiment: Decrease in mitochondrial sulfydryl groups in rat liver mitochondria at 50 uM; type: functional; set-up: scale not given: the % may be the effect or the level left
Outline: (§5)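 Rat liver mitochondria (1 mg protein/mL) at 20 °C in 250 mM sucrose, 10 mM Hepes pH 7.4, 5 mM succinate, 1.25 μM rotenone with 30 μM Ca2+ unless omitted. Agent 50 μM; DTE 2 mM where present. Protein thiol oxidation measured; mean ± SD of four independent experiments.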

[22] = species: Rattus norvegicus; experiment: Effect on mitochondrial swelling in rat liver mitochondria assessed as complete collapse of electrical membrane potential at 50 uM in presence of Ca2+; type: functional
[23] = test system: HeLa; experiment: Induction of apoptosis in human HeLa cells assessed as early stage apoptotic cell count at 50 uM using Annexin-V-FITC PI stain by flow cytometry; type: functional; outline: as §4
[24] = species: Rattus norvegicus; experiment: Effect on mitochondrial swelling in rat liver mitochondria assessed as complete collapse of electrical membrane potential at 50 uM in presence of bongkrekic acid; type: functional
[25] = test system: HeLa; experiment: Induction of DNA fragmentation in human HeLa cells at 100 uM after 24 hrs in presence of cyclosporin A; type: functional, cell-based; outline: as §2
[26] = species: Rattus norvegicus; experiment: Effect on mitochondrial swelling in rat liver mitochondria assessed as complete collapse of electrical membrane potential at 50 uM; type: functional
[27] = test system: HeLa; experiment: Induction of apoptosis in human HeLa cells assessed as dead cell count at 50 uM treated for 24 hrs before Annexin-V-FITC PI staining by flow cytometry; type: functional
[28] = species: Rattus norvegicus; experiment: Induction of apoptosis inducing factor release in rat liver mitochondria at 50 uM by Western blotting in presence of Ca2+; type: functional; outline: as §1
[29] = test system: HeLa; experiment: Induction of apoptosis in human HeLa cells assessed as dead cell count at 50 uM using Annexin-V-FITC PI stain by flow cytometry; type: functional
[30] = species: Rattus norvegicus; experiment: Decrease in mitochondrial sulfydryl groups in rat liver mitochondria at 50 uM in presence of DTE; type: functional; outline: as §5
[31] = species: Rattus norvegicus; experiment: Decrease in mitochondrial sulfydryl groups in rat liver mitochondria at 50 uM in presence of Ca2+; type: functional; outline: as §5
[32] = test system: HeLa; experiment: Induction of apoptosis in human HeLa cells assessed as early stage apoptotic cell count at 50 uM treated for 48 hrs before Annexin-V-FITC PI staining by flow cytometry; type: functional; outline: as §4
[33] = test system: HeLa; experiment: Induction of apoptosis in human HeLa cells assessed as early stage apoptotic cell count at 50 uM treated for 24 hrs before Annexin-V-FITC PI staining by flow cytometry; type: functional; outline: as §4
[34] = species: Rattus norvegicus; experiment: Increase in hydrogen peroxide production in rat liver mitochondria assessed per mg of protein at 50 uM in presence of CA2+; type: functional; outline: as §3

COc1ccc2c(c1)SCc1cn[nH]c1-2
IC50 [1]: > 20 µM | IC50 [2]: > 20 µM

Clc1ccc(-n2ncc3c2-c2ccc(Cl)cc2SC3)cc1
IC50 [1]: > 20 µM | IC50 [2]: > 20 µM

COc1ccc2c(c1)SCc1cnn(-c3ccccc3)c1-2
Activity [3]: inactive | IC50 [1]: 17.2 µM | IC50 [2]: 12.5 µM

COc1ccc2c(c1)SCc1cnc(-c3ccccc3)nc1-2
IC50 [2]: 7.15 µM

COc1ccc2c(c1)SCc1cnn(-c3ccc(Cl)cc3)c1-2
Activity [4]: Active | Activity [5]: Active | Activity [3]: inactive | Activity [6]: 0.25 nmol | Activity [7]: 39.4% | Activity [8]: inactive | Activity [9]: 93.4% | Activity [10]: 40.9% | Activity [11]: 11.6% | IC50 [1]: 6.7 µM | Activity [12]: inactive | Activity [13]: inactive | viability at 6 µM [14]: 64% | Activity [15]: inactive | Activity [16]: inactive | IC50 [2]: 3.8 µM | Activity [17]: 1.2% | Activity [18]: 39% | Activity [19]: 46.7% | Activity [20]: 28.2% | Activity [21]: 20% | Activity [22]: Active | Activity [23]: 4.8% | Activity [24]: inactive | Activity [25]: inactive | Activity [26]: inactive | Activity [27]: 5.4% | Activity [28]: Active | Activity [29]: 0.6% | Activity [30]: Active | Activity [31]: 2 | Activity [32]: 8.5% | Activity [33]: 19.7% | Activity [34]: 0.55 nmol

COc1ccc2c(c1)SCc1cn(-c3ccc(Cl)cc3)nc1-2
IC50 [1]: > 20 µM | IC50 [2]: > 20 µM

COc1ccc2c(c1)SCc1cn(-c3ccccc3)nc1-2
IC50 [1]: > 20 µM | IC50 [2]: > 20 µM

COc1ccc(-n2ncc3c2-c2ccc(Cl)cc2SC3)cc1
IC50 [1]: > 20 µM | IC50 [2]: > 20 µM

Clc1ccc2c(c1)SCc1cn[nH]c1-2
IC50 [1]: > 20 µM | IC50 [2]: > 20 µM

COc1ccc(-n2cc3c(n2)-c2ccc(OC)cc2SC3)cc1
IC50 [1]: > 20 µM | IC50 [2]: > 20 µM

COc1ccc(-n2ncc3c2-c2ccc(OC)cc2SC3)cc1
Activity [3]: inactive | IC50 [1]: 17.8 µM | IC50 [2]: 6.6 µM

Clc1ccc2c(c1)SCc1cnn(-c3ccccc3)c1-2
IC50 [1]: > 20 µM | IC50 [2]: > 20 µM
